Test results: ChEMBL document CHEMBL3259774, “Antimycobacterial activity of chiral aminoalcohols with camphane scaffold” (Eur J Med Chem, 2014)
Converted amounts (≈) assume the structure as drawn. Where a name gives a salt, the structure may show the parent alone.

Legend:
HEK-293T = test: Cytotoxicity against HEK293T cells after 72 hrs by MTT assay; assay type: cell-based; conditions: Homo sapiens
Method in brief: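 HEK 293T cells grown in RPMI-1640 with 10% heat-inactivated foetal calf serum and 2 mM L-glutamine, 37 °C, 5% CO2. Cells seeded at […] cells/ml, grown 24 h, then exposed 72 h to compounds serially diluted from fresh DMSO stocks (final DMSO ≤0.5%), ≥8 wells per concentration. MTT added for 4 h at 37 °C, formazan dissolved in 5% HCOOH/2-propanol, read at 580 nm. Survival expressed as % of untreated control; IC50 from sigmoidal curve fit.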

[1] = system: Mycobacterium tuberculosis; test: Antimycobacterial activity against Mycobacterium tuberculosis H37Rv assessed as growth inhibition after 45 days; assay type: functional
Method in brief: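 Canetti proportion method on Löwenstein–Jensen egg medium. Each compound was added as a sterile DMSO suspension/solution before coagulation (30 min at 85 °C) and tested at five concentrations. Tubes were inoculated with 10⁵ cells/ml and incubated 45 days at 37 °C. Colony counts were expressed as percent of drug-free control. MIC is the lowest concentration giving complete inhibition (0% growth).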

| Compound | IC50 (HEK-293T) [µM] | MIC [1] [µM] |
| --- | --- | --- |
| CC1(C)[C@@H]2CC[C@@]1([C@H](O)CN1CCN(c3ccccc3F)CC1)C(=O)C2 | 120 | 0.28 (≈ 0.101 µg/mL) |
| CC(C)N(C[C@H](O)[C@]12CC[C@H](CC1=O)C2(C)C)C(C)C | 166 | 0.37 (≈ 0.104 µg/mL) |
| CC(C)N(C[C@@H](O)[C@]12CC[C@H](CC1=O)C2(C)C)C(C)C | – | 10.7 (≈ 3 µg/mL) |
| CC1(C)[C@@H]2CC[C@@]1([C@@H](O)CN1CCCC1)C(=O)C2 | – | 19.9 (≈ 5 µg/mL) |
| CC1(C)[C@@H]2CC[C@@]1([C@@H](O)CN1CCCCC1)C(=O)C2 | 143 | 0.38 (≈ 0.101 µg/mL) |
| CC1(C)[C@@H]2CC[C@@]1([C@H](O)CN1CCCCC1)C(=O)C2 | – | 18.8 (≈ 5 µg/mL) |
| CC1CCN(C[C@H](O)[C@]23CC[C@H](CC2=O)C3(C)C)CC1 | 158 | 0.72 (≈ 0.201 µg/mL) |
| CC1CCN(C[C@@H](O)[C@]23CC[C@H](CC2=O)C3(C)C)CC1 | 169 | 0.36 (≈ 0.101 µg/mL) |
| CN1CCN(C[C@H](O)[C@]23CC[C@H](CC2=O)C3(C)C)CC1 | – | 17.8 (≈ 5 µg/mL) |
| CN1CCN(C[C@@H](O)[C@]23CC[C@H](CC2=O)C3(C)C)CC1 | – | 17.8 (≈ 5 µg/mL) |
| CC1(C)[C@@H]2CC[C@@]1([C@@H](O)CN1CCN(c3ccccc3)CC1)C(=O)C2 | – | 14.6 (≈ 5 µg/mL) |
| CC1(C)[C@@H]2CC[C@@]1([C@H](O)CN1CCN(c3ccccc3)CC1)C(=O)C2 | – | 14.6 (≈ 5 µg/mL) |
| CC1(C)[C@@H]2CC[C@@]1([C@@H](O)CN1CCN(c3ccccc3F)CC1)C(=O)C2 | 129 | 0.28 (≈ 0.101 µg/mL) |
| CC1(C)[C@@H]2CC[C@@]1([C@@H](O)CN1CCN(c3ccc(F)cc3)CC1)C(=O)C2 | 82.2 | 0.28 (≈ 0.101 µg/mL) |
| CC1(C)[C@@H]2CC[C@@]1([C@H](O)CN1CCN(c3ccc(F)cc3)CC1)C(=O)C2 | 65.1 | 0.28 (≈ 0.101 µg/mL) |
| CC1(C)[C@@H]2CC[C@@]1([C@@H](O)CN1CCN(c3ccc(Cl)cc3)CC1)C(=O)C2 | 8.6 | 7.96 (≈ 3 µg/mL) |
| CC1(C)[C@@H]2CC[C@@]1([C@H](O)CN1CCN(c3ccc(Cl)cc3)CC1)C(=O)C2 | 9.2 | 0.27 (≈ 0.102 µg/mL) |
| CC1(C)[C@@H]2CC[C@@]1([C@@H](O)CN1CCOCC1)C(=O)C2 | > 200 | 0.37 (≈ 0.0989 µg/mL) |
| CC1(C)[C@@H]2CC[C@@]1([C@H](O)CN1CCOCC1)C(=O)C2 | – | 18.7 (≈ 5 µg/mL) |
| CC1(C)[C@@H]2CC[C@@]1([C@@H](O)CN1CCSCC1)C(=O)C2 | – | 17.6 (≈ 5 µg/mL) |
| CC1(C)[C@@H]2CC[C@@]1([C@H](O)CN1CCSCC1)C(=O)C2 | – | 17.6 (≈ 5 µg/mL) |
| CC[C@@H](CO)NCCN[C@@H](CC)CO [ETHAMBUTOL HYDROCHLORIDE] | – | 7.22 |
